Data from ChEMBL document CHEMBL3817731, “Synthesis and investigation of novel benzimidazole derivatives as antifungal agents” (Bioorg Med Chem, 2016).
Values after ≈ are worked out from the molar mass of the structure shown. Active and inactive are the calls of the source. The rule behind the calls is not given here.

How the values were obtained:
Nakaseomyces glabratus = assay: Antifungal activity against Candida glabrata ATCC 2001 after 48 hrs by CLSI M27-A3 method; assay type: functional; conditions: CBS 138, 48 h
Candida albicans [1] = assay: Antifungal activity against Candida albicans ATCC MYA-1237 after 48 hrs by CLSI M27-A3 method; assay type: functional; conditions: ATCC MYA-1237, 48 h
Candida albicans [2] = assay: Antifungal activity against Candida albicans ATCC MYA-2876 after 48 hrs by CLSI M27-A3 method; assay type: functional; conditions: ATCC MYA-2876, 48 h
Aspergillus nidulans = assay: Antifungal activity against Aspergillus nidulans ATCC 38163 after 48 hrs by CLSI M38-A2 method; assay type: functional; conditions: ATCC 38163, 48 h
Pichia kudriavzevii = assay: Antifungal activity against Candida krusei ATCC 6258 after 48 hrs by CLSI M27-A3 method; assay type: functional; conditions: ATCC 6258, 48 h
Candida albicans [3] = assay: Antifungal activity against Candida albicans ATCC MYA-2310 after 48 hrs by CLSI M27-A3 method; assay type: functional; conditions: ATCC MYA-2310, 48 h
Candida albicans [4] = assay: Antifungal activity against Candida albicans ATCC MYA-90819 after 48 hrs by CLSI M27-A3 method; assay type: functional; conditions: ATCC MYA-90819, 48 h
Candida albicans [5] = assay: Antifungal activity against Candida albicans ATCC 64124 after 48 hrs by CLSI M27-A3 method; assay type: functional; conditions: ATCC 64124, 48 h
Candida albicans [6] = assay: Antifungal activity against Candida albicans ATCC 10231 after 48 hrs by CLSI M27-A3 method; assay type: functional; conditions: ATCC 10231, 48 h
Candida parapsilosis = assay: Antifungal activity against Candida parapsilosis ATCC 22019 after 48 hrs by CLSI M27-A3 method; assay type: functional; conditions: Lodderomyces parapsilosis, ATCC 22019, 48 h
Candida albicans [7] = assay: Antifungal activity against Candida albicans ATCC MYA-1003 after 48 hrs by CLSI M27-A3 method; assay type: functional; conditions: ATCC MYA-1003, 48 h
Aspergillus terreus = assay: Antifungal activity against Aspergillus terreus ATCC MYA3633 after 48 hrs by CLSI M38-A2 method; assay type: functional; conditions: ATCC MYA3633, 48 h
Candida albicans [8] = assay: Induction of ROS production in Candida albicans ATCC 10231 at 8 to 16 ug/ml after 1 hr by DCFH-DA probe based fluorescence microscopy; assay type: functional, organism-based
Method in brief: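 C. albicans ATCC 10231 yeast cells exposed to drug at 8 and 16 µg/mL for 1 h at 35 °C, alongside untreated and AmB controls. Cells were then stained with DCFH-DA (20 µg/mL) for 30 min in the dark. Intracellular ROS was visualised by fluorescence microscopy.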

Aspergillus flavus = assay: Antifungal activity against Aspergillus flavus ATCC MYA-3631 after 48 hrs by CLSI M38-A2 method; assay type: functional; conditions: ATCC MYA-3631, 48 h
Candida albicans [9] = assay: Fungicidal activity against Candida albicans ATCC 64124 assessed as reduction in fungal population at 2 times MIC after 24 to 48 hrs by time kill assay; assay type: functional
Candida albicans [10] = assay: Fungistatic activity against Candida albicans ATCC 64124 assessed as reduction in fungal population at MIC upto 24 hrs by time kill assay; assay type: functional, organism-based
Candida albicans [11] = assay: Induction of ROS production in Candida albicans ATCC 10231 at 1 to 2 times MIC after 1 hr by DCFH-DA probe based fluorescence microscopy; assay type: functional, organism-based
A549 = assay: Cytotoxicity against human A549 cells assessed as reduction in cell survival after 24 hrs by resazurin assay; assay type: cell-based; conditions: A549, 24 h
Method in brief: (§1)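 Human A549 cells treated 24 h; BEAS 2B cells treated 6 h or 24 h. DMSO-treated cells served as negative control and Triton X-treated cells as positive control. Read-out was cell survival.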

Candida albicans [12] = assay: Fungistatic activity against Candida albicans ATCC 64124 assessed as reduction in fungal population at MIC after 24 hrs by time kill assay
[13] = Cytotoxicity against human BEAS2B cells assessed as reduction in cell survival after 24 hrs by resazurin assay; assay type: cell-based; conditions: BEAS-2B; method in brief: as §1
[14] = Cytotoxicity against human BEAS2B cells assessed as reduction in cell survival after 6 hrs by resazurin assay; assay type: cell-based; conditions: beas-2b; method in brief: as §1
Candida albicans [15] = assay: Fungicidal activity against Candida albicans ATCC 64124 assessed as reduction in fungal population at MIC after 9 hrs by time kill assay; assay type: functional

Structure (SMILES)	MIC (Nakaseomyces glabratus)	MIC (Candida albicans [1])	MIC (Candida albicans [2])	MIC (Aspergillus nidulans)	MIC (Pichia kudriavzevii)	MIC (Candida albicans [3])	MIC (Candida albicans [4])	MIC (Candida albicans [5])	MIC (Candida albicans [6])	MIC (Candida parapsilosis)	MIC (Candida albicans [7])	MIC (Aspergillus terreus)	MIC (Aspergillus flavus)	Activity (Candida albicans [9])	Activity (Candida albicans [11])	further results
CCCCCCCCCCCCN1CCN(c2ccc3nc(-c4ccc5nc(-c6ccc(O)cc6)[nH]c5c4)[nH]c3c2)CC1	> 31.2 µg/mL	> 31.2 µg/mL	> 31.2 µg/mL	> 31.2 µg/mL	> 31.2 µg/mL	> 31.2 µg/mL	> 31.2 µg/mL	> 31.2 µg/mL	> 31.2 µg/mL	> 31.2 µg/mL	> 31.2 µg/mL	> 31.2 µg/mL	> 31.2 µg/mL	–	–	Activity (Candida albicans [8]): inactive
CCOc1ccc(-c2nc3cc(-c4nc5cc(N6CCN(C)CC6)ccc5[nH]4)ccc3[nH]2)cc1	7.8 µg/mL (≈ 17.2 µM)	7.8 µg/mL (≈ 17.2 µM)	7.8 µg/mL (≈ 17.2 µM)	3.9 µg/mL (≈ 8.62 µM)	7.8 µg/mL (≈ 17.2 µM)	7.8 µg/mL (≈ 17.2 µM)	7.8 µg/mL (≈ 17.2 µM)	7.8 µg/mL (≈ 17.2 µM)	7.8 µg/mL (≈ 17.2 µM)	3.9 µg/mL (≈ 8.62 µM)	15.6 µg/mL (≈ 34.5 µM)	7.8 µg/mL (≈ 17.2 µM)	31.2 µg/mL (≈ 68.9 µM)	5 log10CFU	Active	Activity (Candida albicans [10]): Active; IC50 (A549): 0.98 µg/mL (≈ 2.17 µM); Activity (Candida albicans [12]): 1 log10CFU; IC50 [13]: 1.95 µg/mL (≈ 4.31 µM); Activity [14]: Non-toxic
C[C@@H]1[C@H](O)[C@@H](C)/C=C/C=C/C=C/C=C/C=C/C=C/C=C/[C@H](O[C@@H]2O[C@H](C)[C@@H](O)[C@H](N)[C@@H]2O)C[C@@H]2O[C@](O)(C[C@@H](O)C[C@@H](O)[C@H](O)CC[C@@H](O)C[C@@H](O)CC(=O)O[C@H]1C)C[C@H](O)[C@H]2C(=O)O [AMPHOTERICIN B]	1.95 µg/mL (≈ 2.11 µM)	3.9 µg/mL (≈ 4.22 µM)	1.95 µg/mL (≈ 2.11 µM)	–	3.9 µg/mL (≈ 4.22 µM)	1.95 µg/mL (≈ 2.11 µM)	0.975 µg/mL (≈ 1.06 µM)	3.9 µg/mL (≈ 4.22 µM)	3.9 µg/mL (≈ 4.22 µM)	1.95 µg/mL (≈ 2.11 µM)	3.9 µg/mL (≈ 4.22 µM)	3.9 µg/mL (≈ 4.22 µM)	–	Active	Active	Activity (Candida albicans [15]): Active
